pEC50: −log10 of the molar value.
Experiments:
dengue virus type 2 = assay: Antiviral activity against Dengue virus 2 NGC infected in human HuH7 replicon cells expressing Renilla luciferase and neomycin-resistance genes assessed as reduction in viral replication incubated for 48 hrs by luciferase reporter replicon-based assay; format: functional, organism-based; settings: Huh-7, 48 h
In short: (§1)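 Huh7 cells stably carrying a Renilla luciferase/neomycin-resistance replicon (DENV-1 WestPac, DENV-2 NGC, DENV-3 D3MY05-34640 or DENV-4 D4MY01-22713). Cells seeded at 10k per well and incubated overnight at 37 °C, 5% CO2. Then exposed to 2-fold serial compound dilutions for 48 h, in duplicate. Luciferase read with a live-cell substrate. EC50 from four-parameter logistic fit.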

dengue virus type 4 = assay: Antiviral activity against Dengue virus 4 D4MY01-22713 infected in human HuH7 replicon cells expressing Renilla luciferase and neomycin-resistance genes assessed as reduction in viral replication incubated for 48 hrs by luciferase reporter replicon-based assay; format: functional, organism-based; settings: D4MY01-22713, Huh-7, 48 h; in short: as §1
dengue virus type 3 = assay: Antiviral activity against Dengue virus 3 D3MY05-34640 infected in human HuH7 replicon cells expressing Renilla luciferase and neomycin-resistance genes assessed as reduction in viral replication incubated for 48 hrs by luciferase reporter replicon-based assay; format: functional, organism-based; settings: D3MY05-34640, Huh-7, 48 h; in short: as §1
dengue virus type 1 = assay: Antiviral activity against Dengue virus 1 WestPac infected in human HuH7 replicon cells expressing Renilla luciferase and neomycin-resistance genes assessed as reduction in viral replication incubated for 48 hrs by luciferase reporter replicon-based assay; format: functional, organism-based; settings: Huh-7, 48 h; in short: as §1
[1] = Cytotoxicity in human HuH7 replicon cells infected with Dengue virus 2 NGC assessed as reduction in cell viability incubated for 48 hrs by Cell-titer-Glo reagent based assay; design: species or system Huh-7
In short: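 Huh7 cells or Huh7 replicon cells plated, then held at 37 °C with 5% CO₂ overnight. Exposed to 2-fold serial compound dilutions for 48 h, in duplicate. Viability read with CellTiter-Glo and normalized to 0.45% DMSO wells set at 100%. CC50 from four-parameter logistic fit.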

SMILES	pEC50 (dengue virus type 2)	pEC50 (dengue virus type 4)	pEC50 (dengue virus type 3)	pEC50 (dengue virus type 1)	CC50 at 48 h [1] [nM]
COCCCN1C(=O)[C@]2(CC(=O)Nc3c2nnn3[C@@H](C)c2ccc(Cl)cc2)c2cc(Cl)ccc21	7.40	< 5.30	8.05	< 5.30	> 10000
C[C@@H](c1ccc(Cl)cc1)n1nnc2c1NC(=O)C[C@]21C(=O)N(CCN2CCCC2)c2ccc(Cl)cc21	7.42	< 5.30	8.22	< 5.30	> 10000
C[C@@H](c1ccc(Cl)cc1)n1nnc2c1NC(=O)C[C@]21C(=O)N(CCCCCl)c2ccc(Cl)cc21	7.14	< 5.30	7.72	< 5.30	> 10000
CC(C)N1C(=O)[C@]2(CC(=O)N(C(C)C)c3c2nnn3[C@@H](C)c2ccc(Cl)cc2)c2cc(Cl)ccc21	< 5.00	5.52	5.82	5.42	> 10000
CC#CCN1C(=O)[C@]2(CC(=O)Nc3c2nnn3[C@@H](C)c2ccc(Cl)cc2)c2cc(Cl)ccc21	7.20	< 5.30	7.70	< 5.30	> 10000
C[C@@H](c1ccc(Cl)cc1)n1nnc2c1NC(=O)C[C@]21C(=O)N(CCN2CCC2)c2ccc(Cl)cc21	7.17	< 5.30	8.15	< 5.30	> 10000
CC(C)CN1C(=O)[C@]2(CC(=O)Nc3c2nnn3[C@@H](C)c2ccc(Cl)cc2)c2cc(Cl)ccc21	6.82	< 5.30	7.70	5.89	> 10000
C[C@@H](c1ccc(Cl)cc1)n1nnc2c1NC(=O)C[C@]21C(=O)N(CCN2CCCCC2)c2ccc(Cl)cc21	7.13	< 5.30	8.30	< 5.30	> 10000
COc1cc(CN2C(=O)[C@]3(CC(=O)Nc4c3nnn4[C@@H](C)c3ccc(Cl)cc3)c3cc(Cl)ccc32)cc(OC)c1	5.51	5.13	6.10	5.47	> 10000
C=CCN1C(=O)[C@]2(CC(=O)Nc3c2nnn3[C@@H](C)c2ccc(Cl)cc2)c2cc(Cl)ccc21	7.42	< 5.30	8.30	5.68	> 10000
C[C@@H](c1ccc(Cl)cc1)n1nnc2c1NC(=O)C[C@]21C(=O)N(Cc2ccccn2)c2ccc(Cl)cc21	7.70	< 5.30	8.52	< 5.30	> 10000
CCCCCCN1C(=O)[C@]2(CC(=O)Nc3c2nnn3[C@@H](C)c2ccc(Cl)cc2)c2cc(Cl)ccc21	6.09	< 5.30	6.85	6.08	> 10000
C[C@@H](c1ccc(Cl)cc1)n1nnc2c1NC(=O)C[C@]21C(=O)N(Cc2ccc(F)cc2)c2ccc(Cl)cc21	6.80	5.00	7.32	5.30	> 10000
C[C@@H](c1ccc(Cl)cc1)n1nnc2c1NC(=O)C[C@]21C(=O)Nc2ccc(Cl)cc21	7.41	< 5.30	8.00	< 5.30	> 10000
C[C@@H](c1ccc(Cl)cc1)n1nnc2c1NC(=O)C[C@]21C(=O)N(CCN(C)CCS(C)(=O)=O)c2ccc(Cl)cc21	7.11	< 5.30	7.74	< 5.30	> 10000
CCCCCCCCCCN1C(=O)[C@]2(CC(=O)Nc3c2nnn3[C@@H](C)c2ccc(Cl)cc2)c2cc(Cl)ccc21	< 5.00	5.14	5.92	5.47	> 10000
C[C@@H](c1ccc(Cl)cc1)n1nnc2c1NC(=O)C[C@]21C(=O)N(CCCCN2CCCCC2)c2ccc(Cl)cc21	6.46	< 5.30	7.11	< 5.30	> 10000
C[C@@H](c1ccc(Cl)cc1)n1nnc2c1NC(=O)C[C@]21C(=O)N(CCCN2CCOCC2)c2ccc(Cl)cc21	7.12	< 5.30	8.30	< 5.30	> 10000
C[C@@H](c1ccc(Cl)cc1)n1nnc2c1NC(=O)C[C@]21C(=O)N(CC2CC2)c2ccc(Cl)cc21	6.96	< 5.30	7.77	5.51	> 10000
C[C@@H](c1ccc(Cl)cc1)n1nnc2c1NC(=O)C[C@]21C(=O)N(C)c2ccc(Cl)cc21	7.72	< 5.30	8.40	< 5.30	> 10000

SMILES	pEC50 (dengue virus type 2)	pEC50 (dengue virus type 4)	pEC50 (dengue virus type 3)	pEC50 (dengue virus type 1)	CC50 at 48 h [1] [nM]
C[C@@H](c1ccc(Cl)cc1)n1nnc2c1NC(=O)C[C@]21C(=O)N(Cc2ccc(Cl)nc2)c2ccc(Cl)cc21	7.11	< 5.30	8.22	< 5.30	> 10000
CCCCN1C(=O)[C@]2(CC(=O)Nc3c2nnn3[C@@H](C)c2ccc(Cl)cc2)c2cc(Cl)ccc21	7.12	< 5.30	7.74	5.89	> 10000
CC(C)N1C(=O)[C@]2(CC(=O)Nc3c2nnn3[C@@H](C)c2ccc(Cl)cc2)c2cc(Cl)ccc21	7.64	< 5.30	8.05	5.24	> 10000
C[C@@H](c1ccc(Cl)cc1)n1nnc2c1NC(=O)C[C@]21C(=O)N(CCCCCCBr)c2ccc(Cl)cc21	5.52	–	–	–	> 10000
C[C@@H](c1ccc(Cl)cc1)n1nnc2c1NC(=O)C[C@]21C(=O)N(CCN2CCN(C)CC2)c2ccc(Cl)cc21	6.52	< 5.30	7.52	< 5.30	> 10000
COCOCCN1C(=O)[C@]2(CC(=O)Nc3c2nnn3[C@@H](C)c2ccc(Cl)cc2)c2cc(Cl)ccc21	7.04	< 5.30	7.72	< 5.30	> 10000
C[C@@H](c1ccc(Cl)cc1)n1nnc2c1NC(=O)C[C@]21C(=O)N(CCCCCCCCN(C)C)c2ccc(Cl)cc21	6.31	< 5.30	7.38	< 5.30	> 10000
COc1cccc(CN2C(=O)[C@]3(CC(=O)Nc4c3nnn4[C@@H](C)c3ccc(Cl)cc3)c3cc(Cl)ccc32)c1	6.08	5.21	7.06	5.59	> 10000
C[C@@H](c1ccc(Cl)cc1)n1nnc2c1NC(=O)C[C@]21C(=O)N(Cc2ccc(Cl)c(F)c2)c2ccc(Cl)cc21	5.40	5.29	6.54	5.82	> 10000
C[C@@H](c1ccc(Cl)cc1)n1nnc2c1NC(=O)C[C@]21C(=O)N(Cc2cccc(F)c2)c2ccc(Cl)cc21	6.54	< 5.30	7.29	5.00	> 10000
C[C@@H](c1ccc(Cl)cc1)n1nnc2c1NC(=O)C[C@]21C(=O)N(Cc2ccccc2)c2ccc(Cl)cc21	6.82	< 5.30	7.70	5.70	> 10000
C[C@@H](c1ccc(Cl)cc1)n1nnc2c1NC(=O)C[C@]21C(=O)N(CCCCCCCCCCN(C)C)c2ccc(Cl)cc21	5.46	5.46	7.01	5.57	> 10000
C[C@@H](c1ccc(Cl)cc1)n1nnc2c1NC(=O)C[C@]21C(=O)N(CCCCN(C)C)c2ccc(Cl)cc21	6.72	< 5.30	7.42	< 5.30	> 10000
C[C@@H](c1ccc(Cl)cc1)n1nnc2c1NC(=O)C[C@]21C(=O)N(CCc2ccccc2)c2ccc(Cl)cc21	6.22	< 5.30	6.72	5.96	> 10000
C[C@@H](c1ccc(Cl)cc1)n1nnc2c1NC(=O)C[C@]21C(=O)N(Cc2ccc(Cl)cc2)c2ccc(Cl)cc21	5.48	5.19	6.70	5.66	> 10000
C[C@@H](c1ccc(Cl)cc1)n1nnc2c1NC(=O)C[C@]21C(=O)N(CCF)c2ccc(Cl)cc21	7.42	< 5.30	8.05	< 5.30	> 10000
C[C@@H](c1ccc(Cl)cc1)n1nnc2c1NC(=O)C[C@]21C(=O)N(CCC(C)(C)C)c2ccc(Cl)cc21	6.06	5.41	7.09	5.96	> 10000
C[C@@H](c1ccc(Cl)cc1)n1nnc2c1NC(=O)C[C@]21C(=O)N(CCCCCCCCBr)c2ccc(Cl)cc21	< 5.30	–	–	–	> 10000
C[C@@H](c1ccc(Cl)cc1)n1nnc2c1NC(=O)C[C@]21C(=O)N(CC(=O)O)c2ccc(Cl)cc21	5.62	–	–	–	> 10000

Reference: ChEMBL document CHEMBL4414551, “Design, Synthesis, and Biological Evaluation of Substituted 4,6-Dihydrospiro[[1,2,3]triazolo[4,5-b]pyridine-7,3'-indoline]-2',5(3H)-dione Analogues as Potent NS4B Inhibitors for the Treatment of Dengue Virus Infection” (J Med Chem, 2019)
